# Source: ChEMBL document CHEMBL1122366, “Potential antiatherosclerotic agents. 3. Substituted benzoic and non benzoic acid analogues of cetaben” (1983)
# Values joined by “and” are separate entries in the source; they are usually repeats but may differ in a detail not shown here. Equal entries are not always repeated.
# Legend:
# [1] = test system: Rattus norvegicus; assay: In vivo sterol lowering activity at dose of 0.10 % of the diet; type: functional
# How it was run: (§1)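 Normal rats were dosed in the diet. Serum sterol and triglyceride levels were measured and expressed as the mean percent of control values. Significance versus control was reported at p < 0.05, 0.01 and 0.001.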
# [2] = target: T1, Sterol O-acyltransferase 1 (Rattus norvegicus) (UniProt O70536); assay: In vitro inhibition of acyl coenzyme A:cholesterol acyltransferase; set-up: concentration or dose not given beside the values; settings: concentration not given here
# T1 sequence (whole entry): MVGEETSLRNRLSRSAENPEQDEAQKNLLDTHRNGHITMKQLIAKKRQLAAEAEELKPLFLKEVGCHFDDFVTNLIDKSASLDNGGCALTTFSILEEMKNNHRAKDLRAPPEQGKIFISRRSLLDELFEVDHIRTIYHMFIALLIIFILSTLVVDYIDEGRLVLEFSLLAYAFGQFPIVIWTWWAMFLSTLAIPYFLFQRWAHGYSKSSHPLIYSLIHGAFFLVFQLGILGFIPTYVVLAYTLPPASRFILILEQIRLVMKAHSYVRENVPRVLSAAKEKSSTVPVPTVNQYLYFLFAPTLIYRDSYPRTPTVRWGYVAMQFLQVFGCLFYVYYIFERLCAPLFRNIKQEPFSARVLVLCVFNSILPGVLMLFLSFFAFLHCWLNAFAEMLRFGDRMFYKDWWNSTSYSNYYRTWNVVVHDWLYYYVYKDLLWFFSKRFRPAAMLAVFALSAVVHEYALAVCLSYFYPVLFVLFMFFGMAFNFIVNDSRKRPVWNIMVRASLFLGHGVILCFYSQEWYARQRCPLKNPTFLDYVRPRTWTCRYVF
# How it was run: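 Enzyme fatty acyl-CoA:cholesterol acyltransferase (ACAT), assayed in vitro at a single drug concentration of 5.2 μg/mL. The value is the mean percent inhibition of enzyme activity.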
# [3] = test system: Rattus norvegicus; assay: In vivo triglyceride lowering activity dosed at 0.10 % of the diet.; type: functional; how it was run: as §1
# [4] = test system: Rattus norvegicus; assay: In vivo sterol lowering activity when dosed as 0.03 % of the diet; type: functional; how it was run: as §1
inhibition [2],SMILES,"serum sterol level, percent of control [1]","serum triglyceride, percent of control [3]",Diet [3],"serum sterol level, percent of control [4]"
< 25%,CCCCCCCCCCCCCCCCN(C(=O)C(F)(F)F)c1ccc(C(=O)Nc2ccc(C(=O)OCC)cc2)cc1,95%,<69%,–,–
4%,CCCCCCCCCCCCCCCCN(C(C)=O)c1ccc(C(=O)OCC(O)COC(C)=O)cc1 (configuration not stated),97%,113%,–,–
8% and < 30%,CCCCCCCCCCCCCCCCNc1ccc(C#N)cc1,–,–,–,–
0%,CCCCCCCCCCCCCCCCNc1ccc(C(=O)OCC(O)CO)cc1 (configuration not stated),–,–,–,–
–,CCCCCCCCCCCCCCCCNc1ccc(C(=O)OCC)c(F)c1,90%,<68%,–,–
4%,CCCCCCCCCCCCCCCCNc1ccc(C(=O)OCC(COC(=O)CCCCCCCCCCCCCCC)OC(=O)CCCCCCCCCCCCCCC)cc1 (configuration not stated),<80%,75%,–,–
< 68%,CCCCCCCCCCCCCCCCN(C(=O)C(F)(F)F)c1ccc(C(=O)N2CCCCC2)cc1,92%,<68%,–,–
< 22%,CCCCCCCCCCCCCCCCNc1ccc(C(=O)Oc2cccnc2)cc1,93%,–,92%,–
0%,CCCCCCCCCCCCCCCCNc1ccc(C(=O)OCC(O)COC)cc1 (configuration not stated),<77%,<65%,–,–
12%,CCCCCCCCCCCCCCCCN(C(C)=O)c1ccc(C(=O)OCC(COC(C)=O)OC(C)=O)cc1 (configuration not stated),101%,111%,–,–
10% and 16%,CCCCCCCCCCCCCCCCNc1ccc(CO)cc1,–,–,–,–
< 22%,CCCCCCCCCCCCCCCCN(C(C)=O)c1ccc(CO)cc1,99%,105%,–,–
0%,CCCCCCCCCCCCCCCCN(C)c1ccc(C(=O)OCC(O)CO)cc1 (configuration not stated),99%,93%,–,–
0%,CCCCCCCCCCCCCCCCNc1ccc(C(=O)OC2CCCCCC2)cc1,<87%,84%,–,–
0%,CCCCCCCCCCCCCCCCNc1ccc(C(C#N)O[Si](C)(C)C)cc1 (configuration not stated),82%,<36%,–,–
< 72%,CCCCCCCCCCCCCCCCN(CC)c1ccc(C(=O)O)cc1,–,–,–,–
–,CCCCCCCCCCCCCCCCNc1ccc(C#N)cc1.Cl,100%,88%,–,–
0%,CCCCCCCCCCCCCCCCN(C(=O)C(F)(F)F)c1ccc(C(=O)NO)cc1,96%,91%,–,–
–,CCCCCCCCCCCCCCCCNc1ccc(CO)cc1.Cl,99%,100%,–,–
27%,CCCCCCCCCCCCCCNc1ccc(C(=O)OCC(O)CO)cc1 (configuration not stated),<80%,<47%,–,–
34%,CCCCCCCCCCCCCCCCNc1ccc(C(O)C(N)=O)cc1 (configuration not stated),94%,57%,–,–
28%,CCCCCCCCCCCCCCCCN(CCCCCCCCCCCCCCCC)c1ccc(CCC(=O)OCC)cc1,94%,84%,–,–
22%,CCCCCCCCCCCCCCCCNc1ccc(C(=O)OCC(COC(C)=O)OC(C)=O)cc1 (configuration not stated),<66%,<40%,–,–
< 49%,CCCCCCCCCCCCCCCCN(C(=O)C(F)(F)F)c1ccc(C(=O)C(C(=O)OCC)C(=O)OC(C)(C)C)cc1 (configuration not stated),90%,<64%,–,–
–,CCCCCCCCCCCCCCCCNc1ccc(C(=O)OCC2COC(c3ccccc3)O2)cc1 (configuration not stated),84%,<50%,–,–
10%,CCCCCCCCCCCCCCCCNc1ccc(C(=O)OC/C=C/COC(=O)c2ccc(NCCCCCCCCCCCCCCCC)cc2)cc1,91%,–,–,–
–,CCCCCCCCCCCCCCCCNc1ccc(C(=O)OC)cn1,114%,–,–,108%

inhibition [2],SMILES,"serum sterol level, percent of control [1]","serum triglyceride, percent of control [3]",Diet [3],"serum sterol level, percent of control [4]"
13%,CCCCCCCCCCCCCCCCNc1ncc(C(=O)OCC)cn1,–,–,–,–
< 50%,CCCCCCCCCCCCCCCCN(C(=O)C(F)(F)F)c1ccc(C(=O)NNC(C)=O)cc1,<81%,<61%,–,–
0%,CCCCCCCCCCCCCCCCNc1ccc(C(=O)OC)c(C)c1,99%,<60%,–,–
18%,CCCCCCCCCCCCCCCCN(CCCCCCCCCCCCCCCC)c1ccc(CCCC(=O)OCC)cc1,103%,90%,–,–
0%,CCCCCCCCCCCCCCCCNc1ccc(/C=N\N=C(\N)NCc2ccccc2)cc1,94%,<49%,–,–
9%,CCCCCCCCCCCCCCCCNc1ccc(C(=O)OCC(O)COCC)cc1 (configuration not stated),<68%,<47%,–,–
< 41%,CCCCCCCCCCCCCCCCNc1csc(C#N)c1,92%,99%,–,–
< 55%,CCCCCCCCCCCCCCCCNc1ccc(C(=O)N2CCCCC2)cc1,83%,<61%,–,–
6%,CCCCCCCCCCCCCCCCNc1cc(C(=O)OC)cc(C(=O)OC)c1,108%,86%,–,–
0%,CCCCCCCCCCCCCCCCNc1ccc(C(=O)OCC2COC(C)(C)O2)cc1 (configuration not stated),86%,<68%,–,–
45%,CCCCCCCCCCCCCCCCNc1ccc(C(=O)NC(C)C(=O)O)cc1 (configuration not stated),102%,132%,–,–
< 24%,CCCCCCCCCCCCCCCCNc1csc(C(=O)OCC)c1,112%,–,–,–
< 75%,CCCCCCCCCCCCCCCCN(C(=O)C(F)(F)F)c1ccc(C(=O)N2CCCCCC2)cc1,95%,<66%,–,–
–,CCCCCCCCCCCCCCCCNc1ccc(C(=O)Oc2ccc(C(=O)OC(C)(C)C)cc2)cc1,103%,<67%,–,–
13%,CCCCCCCCCCCCCCCCNc1ccc(SCC(=O)OCC)cc1,99%,126%,–,–
2%,CCCCCCCCCCCCCCCCNc1ccc(C(=O)OCC(COC(=O)c2ccc(NCCCCCCCCCCCCCCCC)cc2)OC(C)=O)cc1,89%,<63%,–,–
0%,CCCCCCCCCCCCCCCCNc1ccc(CCCC(=O)OCC)cc1,99%,76%,–,–
< 33%,CCCCCCCCCCCCCCCCNc1ccc(C(C)O)cc1 (configuration not stated),93%,93%,–,–
0%,CCCCCCCCCCCCCCCCN(C(C)=O)c1ccc(C(=O)OCC(O)CO)cc1 (configuration not stated),106%,110%,–,–
< 43%,CCCCCCCCCCCCCCCCNc1ccc(C(=O)CC(=O)OC)cc1,<84%,<47%,–,–
< 77%,CCCCCCCCCCCCCCCCNc1ccc(C(=O)NS(=O)(=O)c2ccc(C)cc2)cc1,–,–,–,–
5%,CCCCCCCCCCCCCCCCNc1ccc(C(=O)OCC)cc1F,105%,74%,–,–
< 23%,CCCCCCCCCCCCCCCCNc1ccc(C(=O)OC)c(F)c1,99%,79%,–,–
49%,CCCCCCCCCCCCCCCCNc1ccc(C(=O)O)c(O)c1,108%,<57%,–,–
14%,CCCCCCCCCCCCCCCCN(C(=O)CCCCCCCCCCCCCCC)c1ccc(C(=O)OCC(O)CO)cc1 (configuration not stated),99%,72%,–,–
78%,CCCCCCCCCCCCCCCCNc1ccc(-c2nn[nH]n2)cc1,89%,91%,–,–
48%,CCCCCCCCCCCCCCCCNc1ccc(C(=O)N(C)C)cc1,93%,89%,–,–
